Active and inactive are the calls of the source. The rule behind the calls is not given here.
Assays:
IGROV-1 [1] = assay: Induction of DNA damage in IGROV1 cells assessed as H2AX histone phosphorylation after 6 hrs; assay type: functional, cell-based; settings: Homo sapiens
NB-4 = assay: Antiproliferative activity against human NB4 cells after 72 hrs; assay type: functional, cell-based; settings: NB-4, 72 h
In short: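 Leukemia cells were exposed to drug for 24 h, and growth inhibition was assessed at 72 h by cell counting. IC₅₀ is the concentration giving a 50% drop in cell number versus untreated control.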

[2] = Antiproliferative activity against human cisplatin-resistant IGROV1/Pt1 cells with p53 mutation after 72 hrs; assay type: functional, cell-based, IGROV-1
In short: (§1)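 Ovarian carcinoma cells in log-phase growth were seeded in duplicate. Drug was added 24 h after seeding and exposure lasted 72 h. Cells were harvested and counted with a cell counter. IC₅₀ is the concentration giving a 50% drop in cell number versus untreated control.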

IGROV-1 [3] = assay: Induction of DNA damage in IGROV1 cells assessed as RPA2 protein phosphorylation after 6 hrs; assay type: functional, cell-based; settings: Homo sapiens
IGROV-1 [4] = assay: Antiproliferative activity against human IGROV1 cells after 72 hrs; assay type: functional, cell-based; settings: IGROV-1, 72 h; in short: as §1
IGROV-1 [5] = assay: Cell cycle arrest in IGROV1 cells assessed as accumulation at subG1 phase by FAC scan flow cytometry; assay type: functional, cell-based; settings: Homo sapiens, TDE = time-dependent effect
In short: (§2)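 Cells treated at the IC₈₀ concentration. Cell cycle distribution of propidium iodide-stained cells measured by FACScan flow cytometry at 24, 48 and 72 h of treatment. One experiment representative of three.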

IGROV-1 [6] = assay: Induction of apoptosis in IGROV1 cells after 72 hrs by TUNEL assay; assay type: functional, Homo sapiens; design: concentration or dose not given beside the values
In short: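 Cells exposed to drug for 72 h, fixed in 4% paraformaldehyde for 60 min at room temperature, then washed and resuspended in ice-cold PBS. Apoptosis detected by TUNEL and analyzed by flow cytometry.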

IGROV-1 [7] = assay: Induction of DNA damage in IGROV1 cells assessed as p53 protein phosphorylation after 6 hrs; assay type: functional, cell-based; settings: Homo sapiens
IGROV-1 [8] = assay: Cell cycle arrest in IGROV1 cells assessed as accumulation at G1/S phase by FAC scan flow cytometry; assay type: functional, cell-based; settings: Homo sapiens; in short: as §2
[9] = biological target: T1, MAP kinase p38 (Homo sapiens) (UniProt O15264+Q15759+Q16539+P53778); assay: Activation of p38 kinase in IGROV1/Pt1 cells with p53 mutation assessed as phosphorylation after 18 hrs; assay type: cell-based; settings: IGROV-1
In short: (§3)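 Cells treated for 18 h at each compound's IC₈₀ concentration. Lysates analyzed by Western blot with phospho-specific antibodies to detect activated JNK and p38.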

[10] = biological target: T1, MAP kinase p38 (Homo sapiens); assay: Activation of p38 kinase in IGROV1 cells assessed as phosphorylation after 18 hrs; assay type: cell-based; settings: IGROV-1; in short: as §3
[11] = biological target: c-Jun N-terminal kinase, JNK (Homo sapiens) (UniProt P45983+P53779+P45984); assay: Activation of JNK in IGROV1 cells assessed as phosphorylation after 18 hrs; assay type: cell-based; settings: IGROV-1; in short: as §3
[12] = Homo sapiens, IGROV-1/Pt1, 72 h

For `COc1ccc(-c2ccc(/C=C/C(=O)O)cc2)cc1C12CC3CC(CC(C3)C1)C2`, the Activity (IGROV-1 [1]) was “Active”, the IC50 (NB-4) was 1.1 µM and the IC50 [2, 12] was 1.43 µM. The Activity (IGROV-1 [3]) was “Active”, the IC50 (IGROV-1 [4]) was 1.19 µM and the Activity (IGROV-1 [5]) was “tde”. The Activity (IGROV-1 [6]) was 47%, the Activity (IGROV-1 [7]) was “Active” and the Activity (IGROV-1 [8]) was “Active”.

`COc1cc(-c2ccc(/C=C/C(=O)O)cc2)cc(C23CC4CC(CC(C4)C2)C3)c1O` gave an IC50 (NB-4) of 0.27 µM and an IC50 (IGROV-1 [4]) of 0.52 µM.

`O=C(O)C#Cc1ccc(-c2cc3c(c(C45CC6CC(CC(C6)C4)C5)c2)OCO3)cc1` showed an IC50 (NB-4) of 2 µM, an IC50 [2, 12] of 4.8 µM and an IC50 (IGROV-1 [4]) of 3.6 µM.

With `O=C(O)/C=C/c1ccc(-c2ccc(O)c(C34CC5CC(CC(C5)C3)C4)c2)cc1` [ADAROTENE] the IC50 [2, 12] was 0.4 µM, the Activity [9] was “Active” and the Activity (IGROV-1 [3]) was “Active”. For the same compound, the Activity (IGROV-1 [6]) was 51% and the Activity (IGROV-1 [7]) was “Active”.

For `COc1ccc(-c2ccc(/C=C(\Br)C(=O)O)cc2)cc1C12CC3CC(CC(C3)C1)C2`, the IC50 (NB-4) was 17.9 µM, the IC50 [2, 12] was > 20 µM and the IC50 (IGROV-1 [4]) was > 20 µM.

In the case of `O=C(O)/C=C/c1ccc(-c2cccc(C34CC5CC(CC(C5)C3)C4)c2)cc1`, the IC50 [2, 12] is reported as 21.9 µM and the IC50 (IGROV-1 [4]) is reported as 18.8 µM.

Compound `CC(=O)NCc1cc(-c2ccc(/C=C/C(=O)O)cc2)cc(C23CC4CC(CC(C4)C2)C3)c1O` has an IC50 (NB-4) of 0.99 µM, an IC50 [2, 12] of 2.89 µM and an IC50 (IGROV-1 [4]) of 1.24 µM.

For `COc1cc(-c2ccc(/C=C/C(=O)O)cc2)cc(C23CC4CC(CC(C4)C2)C3)c1OC`, the IC50 (NB-4) was 1.89 µM, the IC50 [2, 12] was 2.4 µM and the IC50 (IGROV-1 [4]) was 0.71 µM.

With `O=C(O)/C=C/c1ccc(-c2cc3c(c(C45CC6CC(CC(C6)C4)C5)c2)OCCO3)cc1` the IC50 (NB-4) was 0.11 µM, the IC50 [2, 12] was 0.48 µM and the Activity (IGROV-1 [3]) was “Active”. The IC50 (IGROV-1 [4]) was 0.23 µM, the Activity (IGROV-1 [5]) was “tde” and the Activity (IGROV-1 [6]) was 30%. For the same compound, the Activity (IGROV-1 [7]) was “Active” and the Activity (IGROV-1 [8]) was “Active”.

With `O=C(O)/C=C/c1ccc(-c2cc(CO)c(O)c(C34CC5CC(CC(C5)C3)C4)c2)cc1` the IC50 (NB-4) was 0.19 µM, the IC50 [2] was 1.04 µM and the Activity (IGROV-1 [3]) was “Active”. The IC50 (IGROV-1 [4]) was 0.76 µM, the Activity (IGROV-1 [6]) was 45% and the Activity (IGROV-1 [7]) was “Active”.

With `O=C(O)/C(Br)=C\c1ccc(-c2cc3c(c(C45CC6CC(CC(C6)C4)C5)c2)OCO3)cc1` the IC50 (NB-4) was 72.3 µM, the IC50 [2, 12] was 34.1 µM and the IC50 (IGROV-1 [4]) was 36.6 µM.

With `O=Cc1cc(-c2ccc(/C=C/C(=O)O)cc2)cc(C23CC4CC(CC(C4)C2)C3)c1O` the IC50 (NB-4) was 1.61 µM, the IC50 [2, 12] was 2.72 µM and the IC50 (IGROV-1 [4]) was 1.64 µM.

In the case of `COc1ccc(-c2ccc(C#CC(=O)O)cc2)cc1C12CC3CC(CC(C3)C1)C2`, the IC50 [2, 12] is reported as 4.8 µM and the IC50 (IGROV-1 [4]) is reported as 1.7 µM.

With `O=C(O)/C=C/c1ccc(-c2cc3c(c(C45CC6CC(CC(C6)C4)C5)c2)OCO3)cc1` the Activity [10] was “Active”, the IC50 (NB-4) was 0.26 µM and the IC50 [2, 12] was 0.46 µM. For the same compound, the Activity (IGROV-1 [3]) was “Active”, the IC50 (IGROV-1 [4]) was 0.39 µM and the Activity (IGROV-1 [5]) was “tde”. For the same compound, the Activity (IGROV-1 [6]) was 50%, the Activity [11] was “Active” and the Activity (IGROV-1 [7]) was “Active”. For the same compound, the Activity (IGROV-1 [8]) was “Active”.

In the case of `Cl.NCc1cc(-c2ccc(/C=C/C(=O)O)cc2)cc(C23CC4CC(CC(C4)C2)C3)c1O`, the IC50 (NB-4) is reported as 0.18 µM, the IC50 [2, 12] is reported as 0.39 µM and the Activity (IGROV-1 [3]) is reported as “Active”. The IC50 (IGROV-1 [4]) was 0.45 µM, the Activity (IGROV-1 [5]) was “tde” and the Activity (IGROV-1 [6]) was 55%. For the same compound, the Activity (IGROV-1 [7]) was “Active” and the Activity (IGROV-1 [8]) was “Active”.

For `COc1c(O)cc(-c2ccc(/C=C/C(=O)O)cc2)cc1C12CC3CC(CC(C3)C1)C2`, the IC50 (NB-4) was 0.55 µM, the IC50 [2, 12] was 0.97 µM and the Activity (IGROV-1 [3]) was “Active”. The IC50 (IGROV-1 [4]) was 0.57 µM, the Activity (IGROV-1 [5]) was “tde” and the Activity (IGROV-1 [6]) was 20%. The Activity (IGROV-1 [7]) was “Active” and the Activity (IGROV-1 [8]) was “Active”.

With `COc1ccc(-c2ccc(/C=C(/Br)C(=O)O)cc2)cc1C12CC3CC(CC(C3)C1)C2` the IC50 (NB-4) was 41 µM, the IC50 [2, 12] was > 10 µM and the IC50 (IGROV-1 [4]) was 30.6 µM.

— ChEMBL document CHEMBL1149584, “Synthesis and structure-activity relationships of new antiproliferative and proapoptotic retinoid-related biphenyl-4-yl-acrylic acids” (Bioorg Med Chem, 2007)
